Test results: ChEMBL document CHEMBL4813974 (Eur J Med Chem, 2021)
Activity calls are given as the source filed them. The rule behind the calls is not given here.

Legend:
[1] = molecular target: T1, Alkaline ceramidase 3 (Mus musculus) (UniProt Q9D099); experiment: Inhibition of ACER3 in ASAH2-null intact mouse embryonic fibroblast cell assessed as increase in total […] incubated for 3 hrs by LC-MS analysis; settings: MEF
T1 sequence (whole entry): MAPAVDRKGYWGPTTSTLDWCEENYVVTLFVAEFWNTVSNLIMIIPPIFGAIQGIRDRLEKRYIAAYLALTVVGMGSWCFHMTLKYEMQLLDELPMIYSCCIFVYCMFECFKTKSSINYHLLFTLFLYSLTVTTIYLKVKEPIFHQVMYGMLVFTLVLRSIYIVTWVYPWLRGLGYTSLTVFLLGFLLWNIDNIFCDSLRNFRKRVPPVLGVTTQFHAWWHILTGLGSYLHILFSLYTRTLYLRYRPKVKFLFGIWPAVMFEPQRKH
Procedure, shortened: (§1)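 ASAH2-null MEF seeded at 0.2x10^6 cells/mL, grown 24 h, then given 50 μM compound or vehicle in DMEM 10% FBS for 3 h. Cells washed with PBS, lipids extracted and quantified by LC/MS. Mean ± SD from two experiments with triplicates; unpaired two-tailed t-test versus vehicle.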

[2] = molecular target: T1, Alkaline ceramidase 3 (Mus musculus); experiment: Inhibition of ACER3 in ASAH2-null mouse embryonic fibroblast lysate using RBM14C16 fluorogenic substrate measured at pH 9 in presence of Ca2+ by fluorescence spectrophotometry; assay type: subcellular; settings: MEF, time 3.0 hrs
Procedure, shortened: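 Lysate of ASAH2-null MEF (25 μg protein) in 50 mM HEPES, 1 mM CaCl2, pH 9, incubated 3 h at 37 °C with RBM14C16 and test compound. Stopped with MeOH, then NaIO4 in glycine-NaOH pH 10.6, 1 h at 37 °C in dark. Fluorescence read at ex 355/em 460 nm against enzyme-free blanks. Triplicates.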

[3] = molecular target: T1, Alkaline ceramidase 3 (Mus musculus); experiment: Inhibition of ACER3 in ASAH2-null intact mouse embryonic fibroblast cell assessed as reduction in glucosylceramide level incubated for 3 hrs by LC-MS analysis; settings: MEF; procedure, shortened: as §1
Alkaline ceramidase 3 = molecular target: T2, Alkaline ceramidase 3 (Mus musculus, UniProt Q9D099); experiment: Non-competitive inhibition of ACER3 in ASAH2-null mouse embryonic fibroblast lysate using RBM14C16 as substrate; assay type: subcellular
T2 sequence (Q9D099 whole entry): T1 sequence (whole entry)
Procedure, shortened: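 Kinetics used ASAH2-null MEF lysate (25 μg) in 50 mM HEPES, 1 mM CaCl2, pH 9. RBM14C16 at 5, 10, 20 and 40 μM, with varied inhibitor amounts. Ki taken from the slopes of double-reciprocal regression lines at each inhibitor concentration. Four experiments in triplicate.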

[4] = molecular target: T3, Acid ceramidase (Homo sapiens) (UniProt Q13510); experiment: Inhibition of human ASAH1 stably over expressed in human A-375 cell lysate using RBM14C12 fluorogenic substrate measured at 1:1 compound to substrate molar ratio at pH 4.5 by fluorescence spectrophotometry; assay type: subcellular
T3 sequence (whole entry): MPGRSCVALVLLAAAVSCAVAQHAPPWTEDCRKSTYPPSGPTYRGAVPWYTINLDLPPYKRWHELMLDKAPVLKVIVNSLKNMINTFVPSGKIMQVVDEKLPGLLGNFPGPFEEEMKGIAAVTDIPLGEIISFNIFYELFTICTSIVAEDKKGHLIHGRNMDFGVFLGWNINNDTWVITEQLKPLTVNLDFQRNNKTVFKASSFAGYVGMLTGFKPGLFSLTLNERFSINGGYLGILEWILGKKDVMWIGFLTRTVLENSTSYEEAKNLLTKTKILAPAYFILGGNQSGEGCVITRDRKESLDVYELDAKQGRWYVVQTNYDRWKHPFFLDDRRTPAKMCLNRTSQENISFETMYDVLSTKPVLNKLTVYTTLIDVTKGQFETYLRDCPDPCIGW

[5] = molecular target: Neutral ceramidase (Mus musculus) (UniProt Q9JHE3); experiment: Inhibition of ASAH2 in wild type mouse intact embryonic fibroblast using RBM14C16 fluorogenic substrate measured at pH 7.5 incubated for 3 hrs by fluorescence spectrophotometry; settings: MEF
Neutral ceramidase (Mus musculus), sequence (Q9JHE3 whole entry): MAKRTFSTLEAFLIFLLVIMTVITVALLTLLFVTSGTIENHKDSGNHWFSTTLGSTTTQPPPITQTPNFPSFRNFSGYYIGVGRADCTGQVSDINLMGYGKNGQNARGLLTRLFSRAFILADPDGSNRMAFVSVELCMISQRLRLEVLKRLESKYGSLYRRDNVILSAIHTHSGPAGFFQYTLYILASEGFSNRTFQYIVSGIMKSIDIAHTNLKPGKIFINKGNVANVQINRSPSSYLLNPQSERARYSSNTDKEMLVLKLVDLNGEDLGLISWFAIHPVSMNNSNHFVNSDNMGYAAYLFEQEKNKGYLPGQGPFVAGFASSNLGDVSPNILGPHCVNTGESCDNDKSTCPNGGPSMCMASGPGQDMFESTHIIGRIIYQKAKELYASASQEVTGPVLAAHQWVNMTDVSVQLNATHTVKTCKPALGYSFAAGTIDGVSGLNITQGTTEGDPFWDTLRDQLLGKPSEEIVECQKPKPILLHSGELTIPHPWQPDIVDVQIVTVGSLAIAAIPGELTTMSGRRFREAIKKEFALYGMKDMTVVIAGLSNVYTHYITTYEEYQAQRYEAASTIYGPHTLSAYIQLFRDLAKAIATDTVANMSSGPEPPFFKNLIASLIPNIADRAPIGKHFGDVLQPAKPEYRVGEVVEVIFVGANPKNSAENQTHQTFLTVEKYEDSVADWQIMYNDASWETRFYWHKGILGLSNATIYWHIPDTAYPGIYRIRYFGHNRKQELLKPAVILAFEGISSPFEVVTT
Procedure, shortened: (§2)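 Intact MEF (ASAH2-null or wild type) seeded at 2x10^4 cells/well 24 h before the assay. Then given RBM14C16 (10 μM) plus a range of compound concentrations, added together, in DMEM 10% FBS for 3 h at 37 °C. Stopped with MeOH, oxidized with NaIO4 at pH 10.6, umbelliferone fluorescence read at 355/460 nm. Normalized to SRB protein; three experiments in triplicate.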

[6] = molecular target: T1, Alkaline ceramidase 3 (Mus musculus); experiment: Inhibition of ACER3 in ASAH2-null mouse intact embryonic fibroblast using RBM14C16 fluorogenic substrate measured at pH 9 for 3 hrs by fluorescence spectrophotometry; settings: MEF; procedure, shortened: as §2
Acid ceramidase = molecular target: T4, Acid ceramidase (Homo sapiens, UniProt Q13510); experiment: (§3) Inhibition of human ASAH1 stably over expressed in human intact A-375 cells using RBM14C12 fluorogenic substrate measured at pH 4.5 by fluorescence spectrophotometry; assay type: cell-based
T4 sequence (Q13510 whole entry): T3 sequence (whole entry)
Procedure, shortened: (§4)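 A375 cells with doxycycline-inducible AC, induced with 1 μg/mL doxycycline for 24 h. Intact cells (2x10^4/well) given RBM14C12 (10 μM) plus compounds in a range of concentrations in DMEM 10% FBS for 3 h at 37 °C. NaIO4 oxidation at pH 10.6, fluorescence at 355/460 nm, normalized to SRB protein. Three experiments in triplicate.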

[7] = molecular target: T1, Alkaline ceramidase 3 (Mus musculus); experiment: Inhibition of ACER3 in ASAH2-null intact mouse embryonic fibroblast cell assessed as reduction in sphingomyelin level incubated for 3 hrs by LC-MS analysis; settings: MEF; procedure, shortened: as §1
[8] = molecular target: T1, Alkaline ceramidase 3 (Mus musculus); experiment: Inhibition of ACER3 in ASAH2-null intact mouse embryonic fibroblast cell assessed as reduction in sphingosine level incubated for 3 hrs by LC-MS analysis; settings: MEF; procedure, shortened: as §1
Neutral ceramidase [9] = molecular target: T5, Neutral ceramidase (Homo sapiens, UniProt Q9NR71); experiment: Inhibition of human ASAH2 transiently over expressed in human HT-29 cell lysate using RBM14C24 fluorogenic substrate measured at pH 7.4 by fluorescence spectrophotometry
T5 sequence (Q9NR71 whole entry): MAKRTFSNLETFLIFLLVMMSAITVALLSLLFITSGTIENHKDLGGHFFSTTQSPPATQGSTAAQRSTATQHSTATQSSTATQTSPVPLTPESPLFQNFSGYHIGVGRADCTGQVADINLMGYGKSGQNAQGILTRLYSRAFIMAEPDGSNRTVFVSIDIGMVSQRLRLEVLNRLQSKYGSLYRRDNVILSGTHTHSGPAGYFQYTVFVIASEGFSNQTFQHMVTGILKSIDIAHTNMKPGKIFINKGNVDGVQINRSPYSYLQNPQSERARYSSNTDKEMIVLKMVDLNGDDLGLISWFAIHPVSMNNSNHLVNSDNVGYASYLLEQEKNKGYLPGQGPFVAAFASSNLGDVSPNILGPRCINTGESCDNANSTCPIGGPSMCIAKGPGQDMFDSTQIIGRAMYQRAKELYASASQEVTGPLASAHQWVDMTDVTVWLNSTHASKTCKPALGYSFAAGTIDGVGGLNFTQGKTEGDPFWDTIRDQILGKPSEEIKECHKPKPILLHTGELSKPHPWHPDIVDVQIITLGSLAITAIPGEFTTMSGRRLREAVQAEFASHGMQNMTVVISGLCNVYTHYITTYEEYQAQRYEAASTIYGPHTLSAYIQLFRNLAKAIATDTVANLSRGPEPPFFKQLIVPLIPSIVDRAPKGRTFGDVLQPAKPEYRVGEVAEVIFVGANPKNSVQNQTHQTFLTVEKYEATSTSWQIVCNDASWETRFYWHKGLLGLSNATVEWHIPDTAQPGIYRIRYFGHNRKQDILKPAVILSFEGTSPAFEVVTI

Neutral ceramidase [10] = molecular target: T5, Neutral ceramidase; experiment: Inhibition of human ASAH2 recombinant enzyme using RBM14C16 fluorogenic substrate measured at 20:1 substrate to compound molar ratio at pH 7.5 by fluorescence spectrophotometry
[11] = molecular target: T3, Acid ceramidase (Homo sapiens); experiment: Inhibition of human ASAH1 stably over expressed in human A-375 cell lysate using RBM14C12 fluorogenic substrate measured at 40 uM at pH 4.5 by fluorescence spectrophotometry; assay type: subcellular
Procedure, shortened: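 Lysate of doxycycline-induced AC-overexpressing A375 cells (25 μg) in 25 mM sodium acetate pH 4.5, with RBM14C12 (10 μM) and a range of compound concentrations, 3 h at 37 °C. NaIO4/glycine-NaOH pH 10.6 development, fluorescence at 355/460 nm. Mean ± SEM from three to four experiments in triplicate.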

Neutral ceramidase [12] = molecular target: T5, Neutral ceramidase; experiment: Inhibition of human ASAH2 stably over expressed in human A-375 cell lysate using RBM14C24 fluorogenic substrate measured at 20 uM at pH 7.5 by fluorescence spectrophotometry; assay type: subcellular
[13] = molecular target: T3, Acid ceramidase (Homo sapiens); experiment: as §3; assay type: cell-based; settings: time 3.0 hrs; procedure, shortened: as §4
Neutral ceramidase [14] = molecular target: T5, Neutral ceramidase; experiment: Non-competitive inhibition of recombinant ASAH2 stably over expressed in human A-375 cell lysate using RBM14C24 as substrate; assay type: subcellular
Neutral ceramidase [15] = molecular target: T5, Neutral ceramidase; experiment: Inhibition of human ASAH2 recombinant enzyme using RBM14C16 fluorogenic substrate measured at 5 uM at pH 7.5 by fluorescence spectrophotometry
Neutral ceramidase [16] = molecular target: T5, Neutral ceramidase; experiment: Inhibition of human ASAH2 transiently over expressed in human HT29 cell lysate using RBM14C24 fluorogenic substrate measured at >40 uM at pH 7.4 by fluorescence spectrophotometry; settings: HT-29, dose microM >40

| fold change (FC) [1] | inhibition [2] | inhibition [3] | Ki (Alkaline ceramidase 3) [µM] | inhibition [4] | inhibition [5] | inhibition [6] | IC50 (Acid ceramidase) [µM] | inhibition [7] | inhibition [8] | inhibition (Neutral ceramidase [9]) | inhibition (Neutral ceramidase [10]) | inhibition [11] | inhibition (Neutral ceramidase [12]) | inhibition [13] | Ki (Neutral ceramidase [14]) [µM] | inhibition (Neutral ceramidase [15]) | inhibition (Neutral ceramidase [16]) [%] | SMILES |
| --- | --- | --- | --- | --- | --- | --- | --- | --- | --- | --- | --- | --- | --- | --- | --- | --- | --- | --- |
| 1.5 | Dose-Dependent Effect | inactive | 34.4 | inactive | Active | Active | > 200 | inactive | inactive |  |  |  |  |  |  |  |  | CCCCCCCCCCCC/C=C/[C@@H](O)[C@@H](C)NC(=O)c1ccc(OCCCCOCOC)cc1 |
|  |  |  |  | inactive | inactive | inactive |  |  |  | inactive | Active | Active | Active | inactive | 0.8 | Active |  | CCCCCCCCCCCC/C=C/[C@@H](O)[C@@H](C)NC(=O)c1ccc(CCCCCCC)cc1 |
| 1.5 | Dose-Dependent Effect | inactive | 25.5 | inactive | Active | Active | > 200 | inactive | inactive | Dose-Dependent Effect |  | Active | inactive |  | 5.4 |  | 50 | CCCCCCCCCCCC/C=C/[C@@H](O)[C@@H](C)NC(=O)c1ccc(OCCCOCOC)cc1 |
